# T1: RAD52–ssDNA interaction (Homo sapiens, UniProt P43351)
# T1 sequence (P43351 1-418): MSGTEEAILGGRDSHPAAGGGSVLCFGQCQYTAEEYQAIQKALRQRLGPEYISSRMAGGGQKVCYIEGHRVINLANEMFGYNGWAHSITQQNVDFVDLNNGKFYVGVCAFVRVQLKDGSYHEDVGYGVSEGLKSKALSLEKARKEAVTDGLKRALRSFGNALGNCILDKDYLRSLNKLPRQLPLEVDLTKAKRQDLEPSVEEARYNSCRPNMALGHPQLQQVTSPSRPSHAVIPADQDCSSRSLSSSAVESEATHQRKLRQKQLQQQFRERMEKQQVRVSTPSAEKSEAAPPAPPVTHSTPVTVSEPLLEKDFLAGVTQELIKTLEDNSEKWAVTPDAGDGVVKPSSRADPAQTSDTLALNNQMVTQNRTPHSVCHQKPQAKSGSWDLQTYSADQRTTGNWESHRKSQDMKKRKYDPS
# B1: 6xHis-tagged human RAD52 (wild type) (natural protein)
# chain: T1 sequence (P43351 1-418)
# Legend:
# EUFA423F = conditions: cited from earlier work
# [1] = tested on: complemented cell line (HA); conditions: cited from earlier work
# MRC5 SV40 cells = experiment: Native IdU assay, nascent ssDNA; assay type: cell-based, human; conditions: 2 mM HU, short treatment
# RAD52–ssDNA interaction = molecular target: T1, RAD52–ssDNA interaction; conditions: cited from earlier work
# BRCA2-depleted cells = conditions: cited from earlier work
# [2] = tested on: association of RAD52 with parental ssDNA; experiment: In situ proximity ligation assay; assay type: cell-based; conditions: after HU treatment
# How it was run: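 Parental DNA was labelled with 50 μM IdU for 20 h, then 2 h in fresh DMEM before treatment. Cells were Triton-permeabilised (0.5%, 10 min, 4°C), fixed in 3% formaldehyde/2% sucrose and blocked in 3% BSA. Probes: rabbit anti-RAD52 (1:150) plus mouse anti-IdU (1:10), then PLA probes, each 1 h at 37°C. Ligation and rolling-circle amplification used a TRITC oligo. Single-antibody controls were included; spots per cell given as mean ± SE.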
# MRC5SV40 fibroblasts = experiment: Neutral comet assay, HU-induced DSBs; assay type: cell-based, human; conditions: HU 24 h, inhibitor 30 min before HU
# RPA–ssDNA interaction = RPA–ssDNA interaction (Homo sapiens, UniProt P27694); conditions: cited from earlier work
# mass photometry = molecular target: the molecule itself; experiment: mass photometry
# Sequence of RPA–ssDNA interaction (P27694 whole entry): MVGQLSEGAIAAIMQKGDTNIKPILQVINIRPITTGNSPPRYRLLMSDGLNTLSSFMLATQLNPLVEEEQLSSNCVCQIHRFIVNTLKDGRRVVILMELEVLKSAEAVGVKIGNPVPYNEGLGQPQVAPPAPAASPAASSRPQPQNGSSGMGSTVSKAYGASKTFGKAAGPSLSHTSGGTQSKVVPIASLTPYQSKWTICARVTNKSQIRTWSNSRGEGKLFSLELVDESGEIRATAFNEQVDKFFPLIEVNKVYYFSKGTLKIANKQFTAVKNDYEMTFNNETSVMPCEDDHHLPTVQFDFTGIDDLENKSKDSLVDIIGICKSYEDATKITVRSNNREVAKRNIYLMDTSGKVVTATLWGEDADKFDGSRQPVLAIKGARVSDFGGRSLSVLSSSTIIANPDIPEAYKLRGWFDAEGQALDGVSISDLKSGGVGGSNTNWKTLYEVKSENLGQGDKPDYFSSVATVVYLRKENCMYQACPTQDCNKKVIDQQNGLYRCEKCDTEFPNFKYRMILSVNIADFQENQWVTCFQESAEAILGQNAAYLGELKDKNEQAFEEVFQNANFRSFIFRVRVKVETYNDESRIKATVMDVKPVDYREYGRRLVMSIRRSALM
# Sequence of RPA–ssDNA interaction (P15927 whole entry partner): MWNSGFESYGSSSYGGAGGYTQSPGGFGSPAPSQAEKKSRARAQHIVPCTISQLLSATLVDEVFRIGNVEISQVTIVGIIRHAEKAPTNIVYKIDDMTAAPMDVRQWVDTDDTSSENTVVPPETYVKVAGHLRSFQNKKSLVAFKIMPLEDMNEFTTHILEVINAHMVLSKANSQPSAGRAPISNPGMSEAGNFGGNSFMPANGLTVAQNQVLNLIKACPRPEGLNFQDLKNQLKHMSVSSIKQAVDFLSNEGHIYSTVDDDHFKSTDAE
# Sequence of RPA–ssDNA interaction (P35244 whole entry partner): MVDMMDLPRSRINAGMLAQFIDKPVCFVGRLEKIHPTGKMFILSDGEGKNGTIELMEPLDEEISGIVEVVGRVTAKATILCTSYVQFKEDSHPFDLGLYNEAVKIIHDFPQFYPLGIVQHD
molecule,measurement,setting,value
C[C@]1(c2nc3c(C(N)=O)cccc3[nH]2)CCCN1 [veliparib],Sensitivity of EUFA423F cells,EUFA423F,sensitive
same,Sensitivity of complemented cell line (HA),[1],resistant
"Oc1cc(O)c2c(c1)O[C@H](c1cc(O)c(O)c(O)c1)[C@H](O)C2 [EGC, epigallocatechin]",Exposure of nascent ssDNA (native anti-IdU IF),MRC5 SV40 cells,significantly increased the level of ssDNA
same,Competition with ssDNA binding to RAD52,RAD52–ssDNA interaction,competed with ssDNA binding to RAD52
same,Specificity for RAD52,RAD52–ssDNA interaction,highly specific to RAD52
same,Toxicity to BRCA2-depleted cells,BRCA2-depleted cells,selectively toxic
same,Association of RAD52 with parental ssDNA (PLA spots per cell),[2],supressed
same,DSBs formation (tail moment) in HU-treated cells,MRC5SV40 fibroblasts,significantly reduced
CO[C@@]12[C@H](COC(N)=O)C3=C(C(=O)C(C)=C(N)C3=O)N1C[C@@H]1N[C@@H]12 [mitomycin C],Sensitivity of complemented cell line (HA),[1],resistant
"O=C(O[C@@H]1Cc2c(O)cc(O)cc2O[C@@H]1c1cc(O)c(O)c(O)c1)c1cc(O)c(O)c(O)c1 [EGCG, epigallocatechin gallate]",Effect on ssDNA binding to RPA,RPA–ssDNA interaction,also inhibited the RPA–ssDNA interaction
B1,stoichiometry N,mass photometry,10

# Source: paper PMC10150327 (NAR Cancer, 2023)
